Test results from ChEMBL document CHEMBL2016452, “Flavones and structurally related 4-chromenones inhibit carbonic anhydrases by a different mechanism of action compared to coumarins” (Bioorg Med Chem Lett, 2012).

Tests used:
Carbonic anhydrase 15 = molecular target: T1, Carbonic anhydrase 15 (Mus musculus, UniProt Q99N23); assay: Inhibition of mouse carbonic anhydrase 15 preincubated for 15 mins by stopped flow CO2 hydration assay
T1 sequence (Q99N23 whole entry): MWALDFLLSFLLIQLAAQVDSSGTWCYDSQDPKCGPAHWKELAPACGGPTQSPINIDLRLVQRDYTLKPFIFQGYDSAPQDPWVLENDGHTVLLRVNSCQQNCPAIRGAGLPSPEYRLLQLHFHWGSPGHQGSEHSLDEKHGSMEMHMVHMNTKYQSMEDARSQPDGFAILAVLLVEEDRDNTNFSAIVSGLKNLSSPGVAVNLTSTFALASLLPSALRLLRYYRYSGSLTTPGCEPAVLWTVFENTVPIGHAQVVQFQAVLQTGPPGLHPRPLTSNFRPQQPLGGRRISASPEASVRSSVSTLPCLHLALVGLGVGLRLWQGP
Summary of the method: (§1)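 Stopped-flow CO2 hydration, with phenol red 0.2 mM as indicator at 557 nm. Buffer 20 mM Hepes pH 7.5 with 20 mM NaClO4. Initial rates measured over 10–100 s, with uncatalyzed rate subtracted. Inhibitor stock 0.1 mM in water, diluted with assay buffer. Enzyme and inhibitor preincubated 15 min at room temperature. KI by non-linear least squares, mean of at least three determinations.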

Carbonic anhydrase 7 = Carbonic anhydrase 7 (Homo sapiens, UniProt P43166); assay: Inhibition of human carbonic anhydrase 7 preincubated for 15 mins by stopped flow CO2 hydration assay; summary of the method: as §1
Carbonic anhydrase 9 [1] = molecular target: T2, Carbonic anhydrase 9 (Homo sapiens, UniProt Q16790); assay: Inhibition of transmembrane tumor-associated human carbonic anhydrase 9 preincubated for 15 mins by stopped flow CO2 hydration assay; summary of the method: as §1
Carbonic anhydrase 12 [2] = molecular target: T3, Carbonic anhydrase 12 (Homo sapiens, UniProt O43570); assay: Inhibition of transmembrane tumor-associated human carbonic anhydrase 12 preincubated for 15 mins by stopped flow CO2 hydration assay; summary of the method: as §1
Carbonic anhydrase 6 = Carbonic anhydrase 6 (Homo sapiens, UniProt P23280); assay: Inhibition of human carbonic anhydrase 6 preincubated for 15 mins by stopped flow CO2 hydration assay
[3] = molecular target: Carbonic anhydrase 5B, mitochondrial (Homo sapiens, UniProt Q9Y2D0); assay: Inhibition of human carbonic anhydrase 5b preincubated for 15 mins by stopped flow CO2 hydration assay
Carbonic anhydrase 14 = Carbonic anhydrase 14 (Homo sapiens, UniProt Q9ULX7); assay: Inhibition of human carbonic anhydrase 14 preincubated for 15 mins by stopped flow CO2 hydration assay
Carbonic anhydrase 2 [4] = molecular target: T4, Carbonic anhydrase 2 (Homo sapiens, UniProt P00918); assay: Inhibition of cytosolic human carbonic anhydrase 2 preincubated for 15 mins by stopped flow CO2 hydration assay
Carbonic anhydrase 4 = Carbonic anhydrase 4 (Homo sapiens, UniProt P22748); assay: Inhibition of human carbonic anhydrase 4 preincubated for 15 mins by stopped flow CO2 hydration assay
[5] = molecular target: Carbonic anhydrase 5A, mitochondrial (Homo sapiens, UniProt P35218); assay: Inhibition of human carbonic anhydrase 5a preincubated for 15 mins by stopped flow CO2 hydration assay
Carbonic anhydrase 3 = Carbonic anhydrase 3 (Homo sapiens, UniProt P07451); assay: Inhibition of human carbonic anhydrase 3 preincubated for 15 mins by stopped flow CO2 hydration assay
Carbonic anhydrase 13 = Carbonic anhydrase 13 (Homo sapiens, UniProt Q8N1Q1); assay: Inhibition of human carbonic anhydrase 13 preincubated for 15 mins by stopped flow CO2 hydration assay
Carbonic anhydrase 1 [6] = molecular target: T5, Carbonic anhydrase 1 (Homo sapiens, UniProt P00915); assay: Inhibition of cytosolic human carbonic anhydrase 1 preincubated for 15 mins by stopped flow CO2 hydration assay
Carbonic anhydrase 9 [7] = molecular target: T2, Carbonic anhydrase 9; assay: Inhibition of transmembrane tumor-associated human carbonic anhydrase 9 preincubated for 12 hrs by stopped flow CO2 hydration assay
Summary of the method: (§2)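 Stopped-flow CO2 hydration, with phenol red 0.2 mM as indicator read at 557 nm. Buffer 20 mM Hepes pH 7.5 with 20 mM NaClO4 for ionic strength. Initial rates followed for 10–100 s, with uncatalyzed rates subtracted. Inhibitor stock 0.1 mM in water, diluted in assay buffer. Enzyme and inhibitor preincubated 12 h at 4 °C. KI by non-linear least squares, mean of at least three determinations.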

Carbonic anhydrase 1 [8] = molecular target: T5, Carbonic anhydrase 1; assay: Inhibition of cytosolic human carbonic anhydrase 1 preincubated for 12 hrs by stopped flow CO2 hydration assay; summary of the method: as §2
Carbonic anhydrase 2 [9] = molecular target: T4, Carbonic anhydrase 2; assay: Inhibition of cytosolic human carbonic anhydrase 2 preincubated for 12 hrs by stopped flow CO2 hydration assay; summary of the method: as §2
Carbonic anhydrase 12 [10] = molecular target: T3, Carbonic anhydrase 12; assay: Inhibition of transmembrane tumor-associated human carbonic anhydrase 12 preincubated for 12 hrs by stopped flow CO2 hydration assay; summary of the method: as §2

T5 sequence (P00915 whole entry): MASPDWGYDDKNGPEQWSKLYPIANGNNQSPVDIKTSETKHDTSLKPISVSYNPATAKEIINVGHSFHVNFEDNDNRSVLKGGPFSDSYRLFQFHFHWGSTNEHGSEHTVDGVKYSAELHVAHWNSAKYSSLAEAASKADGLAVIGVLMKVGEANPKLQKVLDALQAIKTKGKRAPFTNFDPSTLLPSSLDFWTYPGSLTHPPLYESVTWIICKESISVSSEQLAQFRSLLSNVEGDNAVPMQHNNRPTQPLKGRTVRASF
Chain of Carbonic anhydrase 7 (P43166 whole entry): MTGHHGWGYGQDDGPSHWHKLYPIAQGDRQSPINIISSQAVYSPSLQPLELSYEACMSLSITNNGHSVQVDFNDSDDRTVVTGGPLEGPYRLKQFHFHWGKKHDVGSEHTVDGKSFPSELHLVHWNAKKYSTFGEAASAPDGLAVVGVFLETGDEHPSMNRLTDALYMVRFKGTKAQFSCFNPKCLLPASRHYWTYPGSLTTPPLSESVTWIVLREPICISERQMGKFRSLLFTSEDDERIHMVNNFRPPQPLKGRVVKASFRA
T3 sequence (O43570 whole entry): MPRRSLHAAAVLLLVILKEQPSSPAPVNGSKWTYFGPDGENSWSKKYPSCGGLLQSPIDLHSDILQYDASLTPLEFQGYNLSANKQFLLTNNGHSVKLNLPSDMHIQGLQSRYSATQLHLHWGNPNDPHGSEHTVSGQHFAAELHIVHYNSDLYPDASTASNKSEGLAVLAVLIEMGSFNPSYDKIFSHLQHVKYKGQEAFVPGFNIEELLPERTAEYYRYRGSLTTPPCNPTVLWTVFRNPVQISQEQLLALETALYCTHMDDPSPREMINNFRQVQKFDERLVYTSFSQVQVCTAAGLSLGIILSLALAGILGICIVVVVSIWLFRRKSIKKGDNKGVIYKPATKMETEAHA
Chain of Carbonic anhydrase 13 (Q8N1Q1 whole entry): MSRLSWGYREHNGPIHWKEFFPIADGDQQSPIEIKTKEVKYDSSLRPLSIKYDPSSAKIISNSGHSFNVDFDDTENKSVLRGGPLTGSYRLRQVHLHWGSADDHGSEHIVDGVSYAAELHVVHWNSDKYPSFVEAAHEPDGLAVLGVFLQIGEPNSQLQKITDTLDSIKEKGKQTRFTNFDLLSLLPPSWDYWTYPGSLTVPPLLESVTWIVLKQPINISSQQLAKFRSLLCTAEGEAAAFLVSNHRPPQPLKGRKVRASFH
Chain of Carbonic anhydrase 5A, mitochondrial (P35218 whole entry): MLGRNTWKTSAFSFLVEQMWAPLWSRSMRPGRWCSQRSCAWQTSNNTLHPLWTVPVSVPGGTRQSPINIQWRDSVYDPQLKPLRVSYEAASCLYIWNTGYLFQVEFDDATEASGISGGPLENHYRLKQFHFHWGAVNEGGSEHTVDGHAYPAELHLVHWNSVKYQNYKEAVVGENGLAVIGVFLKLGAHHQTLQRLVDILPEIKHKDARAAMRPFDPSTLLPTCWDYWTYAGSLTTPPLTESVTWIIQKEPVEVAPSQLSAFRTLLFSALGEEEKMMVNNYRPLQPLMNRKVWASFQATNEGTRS
Chain of Carbonic anhydrase 5B, mitochondrial (Q9Y2D0 whole entry): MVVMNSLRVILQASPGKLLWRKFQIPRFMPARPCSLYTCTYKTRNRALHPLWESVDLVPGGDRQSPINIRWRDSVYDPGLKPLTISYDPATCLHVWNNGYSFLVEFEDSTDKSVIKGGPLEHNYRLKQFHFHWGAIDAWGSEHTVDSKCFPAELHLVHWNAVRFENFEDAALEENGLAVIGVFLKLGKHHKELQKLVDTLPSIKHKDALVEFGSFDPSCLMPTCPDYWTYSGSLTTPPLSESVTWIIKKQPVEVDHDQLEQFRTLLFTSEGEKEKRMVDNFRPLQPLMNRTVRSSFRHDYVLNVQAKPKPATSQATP
Chain of Carbonic anhydrase 3 (P07451 whole entry): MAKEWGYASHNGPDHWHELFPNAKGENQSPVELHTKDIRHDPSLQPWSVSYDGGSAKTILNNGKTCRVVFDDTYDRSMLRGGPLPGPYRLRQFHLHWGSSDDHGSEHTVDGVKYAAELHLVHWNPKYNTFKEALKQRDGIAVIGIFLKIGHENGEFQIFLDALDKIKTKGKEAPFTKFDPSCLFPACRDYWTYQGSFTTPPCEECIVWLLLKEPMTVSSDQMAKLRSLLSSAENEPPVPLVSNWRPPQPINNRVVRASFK
Chain of Carbonic anhydrase 4 (P22748 whole entry): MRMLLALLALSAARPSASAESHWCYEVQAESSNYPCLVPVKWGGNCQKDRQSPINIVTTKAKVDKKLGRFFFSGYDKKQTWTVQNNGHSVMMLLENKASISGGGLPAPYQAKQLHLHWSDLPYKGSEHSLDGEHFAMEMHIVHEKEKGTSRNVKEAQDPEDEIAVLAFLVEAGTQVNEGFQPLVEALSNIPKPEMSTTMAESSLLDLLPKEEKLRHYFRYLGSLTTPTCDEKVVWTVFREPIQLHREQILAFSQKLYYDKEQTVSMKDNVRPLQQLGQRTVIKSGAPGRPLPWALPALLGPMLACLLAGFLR
Chain of Carbonic anhydrase 6 (P23280 whole entry): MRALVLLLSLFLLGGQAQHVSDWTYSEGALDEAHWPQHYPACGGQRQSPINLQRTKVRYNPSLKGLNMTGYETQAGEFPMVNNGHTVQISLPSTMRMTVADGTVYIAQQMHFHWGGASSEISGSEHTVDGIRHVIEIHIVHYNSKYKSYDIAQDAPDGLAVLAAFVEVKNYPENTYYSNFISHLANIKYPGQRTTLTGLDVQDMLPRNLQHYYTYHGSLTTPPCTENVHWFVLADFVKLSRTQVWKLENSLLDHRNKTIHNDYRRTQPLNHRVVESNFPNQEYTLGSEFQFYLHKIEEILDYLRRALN
Chain of Carbonic anhydrase 14 (Q9ULX7 whole entry): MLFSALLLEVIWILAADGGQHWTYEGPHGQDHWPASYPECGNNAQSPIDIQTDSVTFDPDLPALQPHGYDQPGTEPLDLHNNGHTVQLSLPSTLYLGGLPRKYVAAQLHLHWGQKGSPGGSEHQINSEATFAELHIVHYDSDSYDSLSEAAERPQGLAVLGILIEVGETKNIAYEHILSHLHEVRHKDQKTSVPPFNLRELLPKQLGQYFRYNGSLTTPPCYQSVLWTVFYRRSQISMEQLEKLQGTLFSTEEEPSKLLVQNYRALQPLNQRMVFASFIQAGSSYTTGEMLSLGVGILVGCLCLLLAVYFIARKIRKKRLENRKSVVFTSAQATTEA

| Structure (SMILES) | Ki (Carbonic anhydrase 15) [µM] | Ki (Carbonic anhydrase 7) [µM] | Ki (Carbonic anhydrase 9 [1]) [µM] | Ki (Carbonic anhydrase 12 [2]) [µM] | Ki (Carbonic anhydrase 6) [µM] | Ki [3] [µM] | Ki (Carbonic anhydrase 14) [µM] | Ki (Carbonic anhydrase 2 [4]) [µM] | Ki (Carbonic anhydrase 4) [µM] | Ki [5] [µM] | Ki (Carbonic anhydrase 3) [µM] | Ki (Carbonic anhydrase 13) [µM] | Ki (Carbonic anhydrase 1 [6]) [µM] | Ki (Carbonic anhydrase 9 [7]) [µM] | Ki (Carbonic anhydrase 1 [8]) [µM] | Ki (Carbonic anhydrase 2 [9]) [µM] | Ki (Carbonic anhydrase 12 [10]) [µM] |
| --- | --- | --- | --- | --- | --- | --- | --- | --- | --- | --- | --- | --- | --- | --- | --- | --- | --- |
| Nc1oc2ccc(Cl)cc2c(=O)c1-c1ccc(Cl)cc1 | 3.75 | 7.95 | 3.4 | 9.31 |  |  |  |  |  |  |  |  |  |  |  |  |  |
| COc1ccc(-c2c(N)oc3ccc(Cl)cc3c2=O)cc1 | 1.65 | 6.75 | 2.41 | 6.49 |  |  |  |  |  |  |  |  |  |  |  |  |  |
| Oc1ccc(C=Cc2cc(O)cc(O)c2)cc1 (mixture of isomers) | 2.57 | 8.98 | 9.53 | 8.13 | 8.63 | 3.24 | 1.95 | 1.75 | 4.01 | 2.86 | 6.75 | 8.25 |  |  |  |  |  |
| O=c1cc(-c2ccccc2)oc2cc(O)ccc12 [7-HYDROXYFLAVONE] |  |  | 4.92 | 8.4 |  |  |  | 2.24 |  |  |  |  | 3.37 | 4.85 | 3.43 | 2.32 | 8.51 |
| O=c1cc(-c2ccccc2)oc2cc(O)cc(O)c12 [CHRYSIN] |  |  | 2.65 | 8.96 |  |  |  | 4.38 |  |  |  |  | 5.49 | 2.71 | 5.42 | 4.31 | 9.07 |
| O=c1cc(-c2ccccc2)oc2ccccc12 [FLAVONE] |  |  | 4.13 | 7.22 |  |  |  | 8.71 |  |  |  |  | 1.89 | 4.22 | 1.88 | 8.8 | 7.33 |
| O=c1c(O)c(-c2ccccc2)oc2ccccc12 [FLAVONOL] |  |  | 5.54 | 6.59 |  |  |  | 9.3 |  |  |  |  | 5.21 | 5.63 | 5.1 | 9.2 | 6.65 |
